These results are taken from publication PMC10448495 (ACS Omega, 2023).

What all share (assay type): in vivo
Assay [1] has as its system mice. The experiment in a line: Carrageenan-induced paw edema model. The settings on record: dose 10 mg/kg. In outline: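 Thirty BALB-c mice randomised into five groups of six. Paw volume by digital plethysmometer at 0, 1, 2, 3, 4 and 5 h; percent inhibition from paw-volume increase, control versus treated. ANOVA/Dunnett's.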
On the technique in general: In the carrageenan paw model, swelling and tenderness develop within hours.

Assay [2] concerns mice (BALB-c). The experiment in a line: Acetic acid-induced writhing assay. The settings on record: 10 mg/kg i.p. In outline:
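BALB-c mice of either sex (18–22 g), fasted 2 h, six per group. Writhes counted starting 5 min after acid; percent analgesic effect derived. Mean ± S.E.M., ANOVA with Dunnett's test versus negative control.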
In general terms: Writhing tests count abdominal constrictions after an irritant is injected.

Assay [3] concerns mice (BALB-c). The experiment in a line: Hot plate assay. The following applies: dose 10 mg/kg.

For `O=C(O)Cc1ccccc1Nc1c(Cl)cccc1Cl` [diclofenac–Na, diclofenac sodium], the paw volume in assay [1] (1 h) is 2.283 ± 0.201; in assay [1] (2 h) it was 2.142 ± 0.105; in assay [1] (3 h) it was 2.004 ± 0.224; in assay [1] (4 h), 2.010 ± 0.185; in assay [1] (5 h) it was 2.019 ± 0.022.

`COc1ccc2c(c1)c(CC(=O)O)c(C)n2C(=O)c1ccc(Cl)cc1` [indomethacin]: the “no. of writhing (20 min)” value in assay [2] is 17.04 ± 1.22. Besides, the paw volume in assay [1] (1 h) was 2.462 ± 0.032; in assay [1] (2 h), 2.207 ± 0.218; in assay [1] (3 h) it was 2.100 ± 0.122; in assay [1] (4 h), 2.128 ± 0.370; in assay [1] (5 h) it was 2.184 ± 0.632.

Take `COc1cccc(C2(O)CCCCC2CN(C)C)c1` (stereo not shown) [tramal, tramadol]: the “latency of nociceptive response” value in assay [3] (0 min) worked out at 10.32 ± 0.57 s; in assay [3] (30 min), 26.22 ± 1.07 s; in assay [3] (60 min), 25.45 ± 2.52 s; in assay [3] (90 min) it was 20.37 ± 0.88 s; in assay [3] (120 min), 20.07 ± 1.66 s.
